Rows were chosen to be rich in hits. Some 3.1% of all compounds tested hit in one or more screens of this group.
hERG rescue: hERG (human) protection from proarrhythmic block | CHO-hERG, FluxOR thallium flux, dofetilide IC70 present | actives 0.51% (n = 310,000) | activation (rescue from dofetilide block), less the hit threshold, % at 10 µM | Q12809;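 active means activation above the mean of controls blocked by dofetilide plus 5 SD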;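 further: thallium influx through hERG after potassium depolarization seen as dye fluorescence rise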
KCNQ1 inh: blocks the human KCNQ1 potassium channel | AID 2642 | B-score at 10 µM | P51787 | CHO-K1 KCNQ1, FluxOR thallium flux fluorescence; active compounds read high | actives 1.3% (n = 310,000);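 active means compounds whose thallium flux B-score, printed positive for inhibition, exceeds three library SD while starting fluorescence stays within three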;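 further: channel opened by potassium depolarization with thallium stimulus after 20 min compound exposure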
KCNK9 block: blocks the human KCNK9 two-pore domain potassium channel. HEK293 KCNK9, FluxOR thallium flux fluorescence; active compounds read low. actives 1.2% (n = 310,000). Q9NPC2. B-score at 10 µM;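 active means ratio B-score over 3 SD below the library mean, with starting fluorescence within 5 SD of its mean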;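 further: negative B-score means less thallium flux so channel inhibition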
KCNQ1 pot: potentiates or activates the human KCNQ1 potassium channel | P51787 | CHO-K1 KCNQ1, thallium flux FluxOR fluorescence; active compounds read high | B-score at 10 µM | actives 0.35% (n = 310,000) | AID 2648;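 active means fluorescence ratio B-score, a plate-corrected score, at least three library SD, with initial intensity B-score within 5 SD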
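Test system: CHO-K1 cells stably expressing KCNQ1 / Medium: assay buffer / Also added: depolarizing K+/Tl+ stimulus, K2SO4 and Tl2SO4 each 12.5 mM in 5x stock / Incubation: 90 min dye loading and 20 min compound exposure, both at room temperature / Signal: thallium influx via FluxOR fluorescence, kinetic imaging / Evaluation: B score of baseline-normalized fluorescence ratio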
KCNK3 block: human KCNK3 channel inhibition, primary screen | CHO-KCNK3 thallium flux, FluxOR fluorescence; active compounds read low | B-score at 10 µM | actives 0.84% (n = 340,000) | AID 602410;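 active means B-score under library mean minus 4 SD, starting fluorescence ratio at most library mean plus 5 SD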;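 further: more negative B-score means stronger inhibition of thallium flux through KCNK3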
Active calls of the source: *; i = inactive; . = no result shown.

SMILES	hERG rescue	KCNQ1 inh	KCNK9 block	KCNQ1 pot	KCNK3 block
COc1ccc(NC(=O)CN(C)CC(=O)Nc2ccc3c(c2)CCC3)cc1	-7.9	i	i	i	i
CC1(c2ccc(OC(F)F)cc2)NC(=O)N(CC(=O)c2ccc3c(c2)OCO3)C1=O (centres undefined)	-13.3	i	i	i	i
CCc1nc(SCC(=O)Nc2cc(C)ccc2OC)c2c(C)c(C)sc2n1	-10.5	i	-7.67*	i	i
Cc1cc([N+](=O)[O-])ccc1NC(=O)CSc1nncn1-c1cccnc1	-5.9	i	i	i	i
CCC/C=C(\CCC)C(NC(=O)OCC(C)C)c1ccc(C(=O)OC)cc1 (centres undefined)	-8.0	9*	i	i	i
O=C(CC(=O)c1ccccc1[N+](=O)[O-])c1ccccc1	-3.3	i	i	i	.
C=CCC1(CC=C)CCCN1C(=O)c1cc(COc2ccc(C)nc2)on1	-26.8	8*	i	i	i
CCc1ccc(OCc2nnc(SCC(=O)NC3CCCCC3)o2)cc1	-5.6	i	i	i	i
O=C(Nc1ccc2c(c1)CCCN2C(=O)c1ccccc1)c1ccccc1	-13.9	i	i	i	i
COc1cccc(C=NCC(C)N=Cc2cccc(OC)c2O)c1O (centres undefined)	5.2*	i	i	i	i
CCOC(=O)c1c(S(=O)(=O)N2CCN(c3ccc(F)cc3)CC2)c(C)n(C)c1C	-7.1	i	i	i	i
COc1cc(CN(C)c2ncnc3sccc23)ccc1OC(F)F	-20.1	i	i	i	i
COC(=O)C1CCN(c2nc3ccccc3nc2C(C#N)C(=O)NCCc2ccccc2)CC1 (centres undefined)	-18.4	i	i	i	i
Cc1ccc(CNS(=O)(=O)c2ccc3c(c2)CCN3C(=O)CCCC(=O)O)cc1	-13.0	i	i	i	i
c1ccc(C2=Nc3c(ccc4ccccc34)C(c3ccncc3)=NN2)cc1	-11.1	i	-7.7*	i	i
S=C(Nc1cccc(Cl)c1)NC1CC2CCCC(C1)N2C1CCCC1 (centres undefined)	-12.4	i	i	i	i
C=CCn1c(=S)[nH]c2scc(-c3cccs3)c2c1=O	41.0*	i	i	53*	i
CSCCC(NC(=O)c1ccc([N+](=O)[O-])cc1Cl)C(=O)OCC(=O)N1CCN(C(C)=O)CC1 (centres undefined)	-6.8	i	i	i	i
O=c1nc(/C=C/c2ccc(-c3ccc(F)cc3)o2)cc(C(F)(F)F)[nH]1	-26.9	11*	i	i	.
COc1ccc(C(F)(F)F)cc1N/C=C/c1nnnn1-c1ccc(C)cc1	-11.6	i	-6.72*	i	i
Cc1cc(O)cc2c1C(=O)/C(=C/c1ccco1)O2	-11.4	11*	i	i	i
COCCCn1c(SC(C)C(=O)Nc2c(C)n(C)n(-c3ccccc3)c2=O)n[nH]c1=O (centres undefined)	.	.	.	.	i
C=C1/C(=C\C=C2/CCC[C@]3(C)[C@@H]([C@H](C)CCCC(C)(C)O)CC[C@@H]23)C[C@@H](O)C[C@@H]1O	-6.7	7*	i	i	.
COc1ccc(NC(=O)c2oc3ccccc3c2CSC)cc1S(=O)(=O)N1CCOCC1	.	.	.	.	i
C=CCN(Cc1cc(OC)ccc1OC)C(=O)c1cc2ccc(OC)cc2[nH]1	-9.6	i	i	i	i
SMILES	hERG rescue	KCNQ1 inh	KCNK9 block	KCNQ1 pot	KCNK3 block
C=CCS/C(=N\n1cnc2ccccc2c1=O)N(CC)CC	-11.3	i	-7.62*	i	i
COC(=O)c1ccc(COC(=O)c2ccc(C)c(S(=O)(=O)N3CCCCC3)c2)cc1	.	.	.	.	-9.17*
COc1cc(C(C[N+](=O)[O-])c2c(-c3ccccc3)cc3ccccn23)cc(OC)c1OC (centres undefined)	-4.1	i	-7.87*	i	i
CC(C)(C)OC(=O)C[C@@H]1C/C=C\C[C@H](CC(=O)NCCO)C(=O)NC[C@H](c2ccccc2)OC1=O	.	.	.	.	i
O=C(CSc1nnc(-c2ccncc2)n1Cc1ccco1)Nc1ccccc1F	-6.3	i	-6.93*	i	i
S=c1nc[nH]c2c1cnn2-c1ccccc1	1.4	i	i	19*	i
CCCCCC(C)NC(=O)c1cc(S(=O)(=O)N2CCCCC2)ccc1N1CCOCC1 (centres undefined)	.	.	.	.	i
